According to ChEMBL document CHEMBL1770121 (Bioorg Med Chem, 2011):
Values after ≈ are worked out from the molar mass of the structure shown.

Columns and labels:
[1] = tested on: HepG2; assay: Antiproliferative activity against human HepG2 cells after 48 hrs by MTT assay; assay type: functional, cell-based; details: HepG2, 48 h
Procedure, shortened: (§1)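 Log-phase cells grown in RPMI 1640 with 10% FBS were seeded at 2 × 10⁴ cells/mL and left 24 h at 37 °C, 5% CO₂. […] After 48 h MTT was added and the formazan dissolved in 10% SDS–5% isobutyl alcohol–0.01 M HCl overnight at 37 °C. OD was read at 570 nm, three replicate wells per concentration.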

[2] = tested on: A549; assay: Antiproliferative activity against human A549 cells after 48 hrs by MTT assay; assay type: functional, cell-based; details: A549, 48 h; procedure, shortened: as §1
[3] = tested on: B16-F10; assay: Antiproliferative activity against mouse B16F10 cells after 48 hrs by MTT assay; assay type: functional, cell-based; details: B16-F10, 48 h; procedure, shortened: as §1
[4] = Inhibition of bovine brain tubulin polymerization after 20 mins by turbidimetry; design: species or system Bos taurus
Procedure, shortened: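 Varying concentrations were preincubated with 10 µM tubulin in glutamate buffer at 30 °C, then cooled to 0 °C. GTP was added and the mixtures moved to 0 °C cuvettes in a recording spectrophotometer. Assembly was followed by turbidity on warming to 30 °C.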

[5] = tested on: B16-F10; assay: Cell cycle arrest in mouse B16F10 cells assessed as accumulation at G2/M phase at 1 ug/ml after 24 hrs by flow cytometry (Rbv = 12.27%); assay type: functional
[6] = tested on: B16-F10; assay: Cell cycle arrest in mouse B16F10 cells assessed as accumulation at G2/M phase at 5 ug/ml after 24 hrs by flow cytometry (Rbv = 12.27%); assay type: functional
[7] = tested on: B16-F10; assay: Cell cycle arrest in mouse B16F10 cells assessed as accumulation at Go/G1 phase at 1 ug/ml after 24 hrs by flow cytometry (Rbv = 66.15%); assay type: functional
[8] = tested on: B16-F10; assay: Cell cycle arrest in mouse B16F10 cells assessed as accumulation at Go/G1 phase at 5 ug/ml after 24 hrs by flow cytometry (Rbv = 66.15%); assay type: functional
[9] = tested on: B16-F10; assay: Cell cycle arrest in mouse B16F10 cells assessed as accumulation at S phase at 1 ug/ml after 24 hrs by flow cytometry (Rbv = 14.96%); assay type: functional
[10] = tested on: B16-F10; assay: Cell cycle arrest in mouse B16F10 cells assessed as accumulation at S phase at 5 ug/ml after 24 hrs by flow cytometry (Rbv = 14.96%); assay type: functional

Row | SMILES | IC50 [1] | IC50 [2] | IC50 [3] | IC50 [4] | Activity [5] | Activity [6] | Activity [7] | Activity [8] | Activity [9] | Activity [10]
1 | CCCCOc1ccc(C(=O)/C=C/c2c(/C=C/c3ccc(OC)cc3)cc(OC)cc2OC)cc1 | 12.9 µg/mL (≈ 27.3 µM) | 8.7 µg/mL (≈ 18.4 µM) | 5.3 µg/mL (≈ 11.2 µM) | 94 µg/mL (≈ 199 µM) |  |  |  |  |  | 
2 | CCCC(C)Oc1ccc(C(=O)/C=C/c2c(/C=C/c3ccc(OC)cc3)cc(OC)cc2OC)cc1 (configuration not stated) | 11.1 µg/mL (≈ 22.8 µM) | 9.4 µg/mL (≈ 19.3 µM) | 6.7 µg/mL (≈ 13.8 µM) | 55 µg/mL (≈ 113 µM) |  |  |  |  |  | 
3 | CCCCCCCCCCCCOc1ccc(C(=O)/C=C/c2c(/C=C/c3ccc(OC)cc3)cc(OC)cc2OC)cc1 | 11.6 µg/mL (≈ 19.8 µM) | 7.9 µg/mL (≈ 13.5 µM) | 12.7 µg/mL (≈ 21.7 µM) | 58 µg/mL (≈ 99.2 µM) |  |  |  |  |  | 
4 | COc1ccc(/C=C/c2cc(OC)cc(OC)c2/C=C/C(=O)c2ccc(F)cc2)cc1 | 12.2 µg/mL (≈ 29.2 µM) | 6.6 µg/mL (≈ 15.8 µM) | 5.3 µg/mL (≈ 12.7 µM) | 64 µg/mL (≈ 153 µM) |  |  |  |  |  | 
5 | COc1ccc(/C=C/c2cc(OC)cc(OC)c2/C=C/C(=O)c2ccc(Br)cc2)cc1 | 12.9 µg/mL (≈ 26.9 µM) | 8.3 µg/mL (≈ 17.3 µM) | 6.5 µg/mL (≈ 13.6 µM) | 72 µg/mL (≈ 150 µM) |  |  |  |  |  | 
6 | COc1ccc(/C=C/c2cc(OC)cc(OC)c2/C=C/C(=O)c2cccc(Cl)c2)cc1 | 9.5 µg/mL (≈ 21.8 µM) | 5.6 µg/mL (≈ 12.9 µM) | 3.3 µg/mL (≈ 7.59 µM) | 41 µg/mL (≈ 94.3 µM) |  |  |  |  |  | 
7 | COc1ccc(/C=C/c2cc(OC)cc(OC)c2/C=C/C(=O)c2cccc(Br)c2)cc1 | 13 µg/mL (≈ 27.1 µM) | 8.1 µg/mL (≈ 16.9 µM) | 5.1 µg/mL (≈ 10.6 µM) | 76 µg/mL (≈ 159 µM) |  |  |  |  |  | 
8 | COc1ccc(/C=C/c2cc(OC)cc(OC)c2/C=C/C(=O)c2ccc(Cl)c(Cl)c2)cc1 | 10.8 µg/mL (≈ 23 µM) | 5.9 µg/mL (≈ 12.6 µM) | 7.5 µg/mL (≈ 16 µM) | 47 µg/mL (≈ 100 µM) |  |  |  |  |  | 
9 | COc1ccc(/C=C/c2cc(OC)cc(OC)c2/C=C/C(=O)c2ccc(C(F)(F)F)cc2)cc1 | 18.7 µg/mL (≈ 39.9 µM) | 7.8 µg/mL (≈ 16.6 µM) | 4.3 µg/mL (≈ 9.18 µM) | 150 µg/mL (≈ 320 µM) |  |  |  |  |  | 
10 | COc1ccc(/C=C/c2cc(OC)cc(OC)c2/C=C/C(=O)c2ccc(C)cc2)cc1 | 4.8 µg/mL (≈ 11.6 µM) | 3.6 µg/mL (≈ 8.69 µM) | 5.3 µg/mL (≈ 12.8 µM) | 29 µg/mL (≈ 70 µM) |  |  |  |  |  | 
11 | COc1ccc(/C=C/c2cc(OC)cc(OC)c2/C=C/C(=O)c2ccccc2C)cc1 | 5.3 µg/mL (≈ 12.8 µM) | 5.9 µg/mL (≈ 14.2 µM) | 6.1 µg/mL (≈ 14.7 µM) | 42 µg/mL (≈ 101 µM) |  |  |  |  |  | 
12 | COc1ccc(/C=C/c2cc(OC)cc(OC)c2/C=C/C(=O)c2ccc(N)cc2)cc1 | 7.5 µg/mL (≈ 18.1 µM) | 3.8 µg/mL (≈ 9.15 µM) | 2.8 µg/mL (≈ 6.74 µM) | 36 µg/mL (≈ 86.6 µM) |  |  |  |  |  | 
13 | COc1ccc(/C=C/c2cc(OC)cc(OC)c2/C=C/C(=O)c2ccccc2)cc1 | 6.8 µg/mL (≈ 17 µM) | 3.9 µg/mL (≈ 9.74 µM) | 3.7 µg/mL (≈ 9.24 µM) | 34 µg/mL (≈ 84.9 µM) |  |  |  |  |  | 
14 | COc1cc2c(c(OC)c1OC)-c1ccc(OC)c(=O)cc1[C@@H](NC(C)=O)CC2 [COLCHICINE] | 0.23 µg/mL (≈ 0.576 µM) | 0.12 µg/mL (≈ 0.3 µM) | 0.5 µg/mL (≈ 1.25 µM) |  | 90.46% |  | 2.65% |  | 2.29% | 
15 | COc1ccc(/C=C\c2cc(OC)c(OC)c(OC)c2)cc1O [COMBRETASTATIN A4] | 0.19 µg/mL (≈ 0.601 µM) | 0.09 µg/mL (≈ 0.284 µM) | 0.4 µg/mL (≈ 1.26 µM) | 0.7 µg/mL (≈ 2.21 µM) |  |  |  |  |  | 
16 | Oc1ccc(/C=C/c2cc(O)cc(O)c2)cc1 [RESVERATROL] | 38.9 µg/mL (≈ 170 µM) | 30.4 µg/mL (≈ 133 µM) | 37.3 µg/mL (≈ 163 µM) | 158 µg/mL (≈ 692 µM) |  |  |  |  |  | 

Further lines, with some results ahead:

Row | IC50 [1] | IC50 [2] | IC50 [3] | IC50 [4] | SMILES | Activity [5] | Activity [6] | Activity [7] | Activity [8] | Activity [9] | Activity [10]
17 | 16.2 µg/mL (≈ 32.4 µM) | 8.4 µg/mL (≈ 16.8 µM) | 10.4 µg/mL (≈ 20.8 µM) | 131 µg/mL (≈ 262 µM) | CCCCCCOc1ccc(C(=O)/C=C/c2c(/C=C/c3ccc(OC)cc3)cc(OC)cc2OC)cc1 |  |  |  |  |  | 
18 | 13.6 µg/mL (≈ 31.3 µM) | 6.4 µg/mL (≈ 14.7 µM) | 4.9 µg/mL (≈ 11.3 µM) | 80 µg/mL (≈ 184 µM) | COc1ccc(/C=C/c2cc(OC)cc(OC)c2/C=C/C(=O)c2ccc(Cl)cc2)cc1 |  |  |  |  |  | 
19 | 0.9 µg/mL (≈ 2.1 µM) | 0.3 µg/mL (≈ 0.7 µM) | 4 µg/mL (≈ 9.33 µM) | 4.1 µg/mL (≈ 9.57 µM) | COc1ccc(/C=C/c2cc(OC)cc(OC)c2/C=C/C(=O)c2ccc(C)cc2C)cc1 |  |  |  |  |  | 
20 | 0.2 µg/mL (≈ 0.467 µM) | 0.1 µg/mL (≈ 0.233 µM) | 1.4 µg/mL (≈ 3.27 µM) | 2.6 µg/mL (≈ 6.07 µM) | COc1ccc(/C=C/c2cc(OC)cc(OC)c2/C=C/C(=O)c2ccc(C)c(C)c2)cc1 | 31.5% | 72.1% | 39.65% | 10.05% | 13.99% | 7.04%
21 | 6.3 µg/mL (≈ 13.4 µM) | 5.4 µg/mL (≈ 11.5 µM) | 8.1 µg/mL (≈ 17.2 µM) | 33 µg/mL (≈ 70 µM) | CCN(CC)c1ccc(C(=O)/C=C/c2c(/C=C/c3ccc(OC)cc3)cc(OC)cc2OC)cc1 |  |  |  |  |  | 
22 | 10.5 µg/mL (≈ 22 µM) | 4.6 µg/mL (≈ 9.65 µM) | 10.6 µg/mL (≈ 22.2 µM) | 44 µg/mL (≈ 92.3 µM) | COc1ccc(/C=C/c2cc(OC)cc(OC)c2/C=C/C(=O)c2ccc(-c3ccccc3)cc2)cc1 |  |  |  |  |  | 
23 | 7.3 µg/mL (≈ 15 µM) | 3.8 µg/mL (≈ 7.83 µM) | 3.3 µg/mL (≈ 6.8 µM) | 38 µg/mL (≈ 78.3 µM) | COc1ccc(/C=C/c2cc(OC)cc(OC)c2/C=C/C(=O)c2ccc(N3CCOCC3)cc2)cc1 |  |  |  |  |  | 
24 | 11.6 µg/mL (≈ 26.9 µM) | 6.1 µg/mL (≈ 14.2 µM) | 4.3 µg/mL (≈ 9.99 µM) | 59 µg/mL (≈ 137 µM) | COc1ccc(/C=C/c2cc(OC)cc(OC)c2/C=C/C(=O)c2cccc(OC)c2)cc1 |  |  |  |  |  | 
25 | 4.9 µg/mL (≈ 11.4 µM) | 4.5 µg/mL (≈ 10.5 µM) | 5.8 µg/mL (≈ 13.5 µM) | 43 µg/mL (≈ 99.9 µM) | COc1ccc(/C=C/c2cc(OC)cc(OC)c2/C=C/C(=O)c2ccc(OC)cc2)cc1 |  |  |  |  |  | 
26 | 8 µg/mL (≈ 18 µM) | 7.5 µg/mL (≈ 16.9 µM) | 6.4 µg/mL (≈ 14.4 µM) | 26 µg/mL (≈ 58.5 µM) | CCOc1ccc(C(=O)/C=C/c2c(/C=C/c3ccc(OC)cc3)cc(OC)cc2OC)cc1 |  |  |  |  |  | 
